Values after ≈ are worked out from the molar mass of the structure shown. Active and inactive are the calls of the source. The calls are words filed in the database; no cut-off is given here.
Tests used:
[1] = Induction of primary neuronal stem cell differentiation derived from subgranular zone of dentate gyrus of Wistar rat hippocampus assessed as upregulation of TuJ1 expression at 10 uM incubated for 7 days followed by 48 hrs incubation in presence of serum and absence of EGF by DAPI staining-based fluorescence microscopic analysis; assay type: functional; details: Primary neuron
In short: (§1)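 Neurospheres came from the SGZ of the dentate gyrus of adult male Wistar rats (8-12 weeks). They were grown in DMEM/F12 with 10 ng/mL EGF, 10 ng/mL FGF and B27. After 3 days, cultures were treated with compounds for 7 days. They were then plated on poly-L-lysine coverslips for 48 h with serum and without growth factors. Cells were immunostained for TuJ1 and MAP-2 with DAPI nuclei. Positive cells were counted by fluorescence microscopy in five NS per condition over three independent experiments. Untreated cultures gave basal values.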

[2] = molecular target: T1, Melatonin receptor type 1A (Homo sapiens, UniProt P48039); experiment: Agonist activity at human melatonin receptor-1 transfected in CHO cell membranes after 1 hr by GTPgammaS binding assay relative to melatonin; assay type: functional
In short: (§2)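 CHO membranes (20 µg/mL) stably expressing human MT1 or MT2 in 20 mM HEPES pH 7.4, 100 mM NaCl, 3 µM GDP, 3 mM MgCl2, 20 µg/mL saponin. Incubated with 0.2 nM [35S]GTPγS for 1 h at rt, then filtered. Non-specific binding defined with 10 µM GTPγS. Seven concentrations in duplicate; EC50 and Emax fitted.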

[3] = molecular target: T2, Melatonin receptor type 1B (Homo sapiens) (UniProt P49286); experiment: Agonist activity at human melatonin receptor-2 transfected in CHO cell membranes after 1 hr by GTPgammaS binding assay relative to melatonin; assay type: functional; in short: as §2
T2 sequence (whole entry): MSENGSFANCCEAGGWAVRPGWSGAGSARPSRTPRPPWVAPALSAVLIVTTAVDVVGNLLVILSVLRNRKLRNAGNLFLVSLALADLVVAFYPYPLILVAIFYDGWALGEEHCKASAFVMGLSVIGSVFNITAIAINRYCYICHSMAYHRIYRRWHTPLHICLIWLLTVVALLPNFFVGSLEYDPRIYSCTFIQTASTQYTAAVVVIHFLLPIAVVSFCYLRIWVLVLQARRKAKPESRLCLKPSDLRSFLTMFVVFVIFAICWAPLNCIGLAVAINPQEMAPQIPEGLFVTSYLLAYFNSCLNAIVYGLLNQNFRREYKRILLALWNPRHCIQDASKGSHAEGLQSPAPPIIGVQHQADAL

[4] = Induction of primary neuronal stem cell maturation derived from subgranular zone of dentate gyrus of Wistar rat hippocampus assessed as upregulation of MAP-2 expression at 10 uM incubated for 7 days by DAPI staining-based fluorescence microscopic analysis; assay type: functional; details: Primary neuron; in short: as §1
Homo sapiens = species on record: Homo sapiens; experiment: Selectivity ratio of Ki for human melatonin receptor-1 to Ki for human melatonin receptor-2
[5] = molecular target: T1, Melatonin receptor type 1A; experiment: Displacement of 2-[125I]-iodomelatonin from human melatonin receptor-1 transfected in CHO cell membranes after 120 mins
[6] = molecular target: T1, Melatonin receptor type 1A; experiment: Agonist activity at human melatonin receptor-1 transfected in CHO cell membranes after 1 hr by GTPgammaS binding assay; assay type: functional
[7] = molecular target: T3, Melatonin receptor type 1B (Homo sapiens, UniProt P49286); experiment: Displacement of 2-[125I]-iodomelatonin from human melatonin receptor-2 transfected in CHO cell membranes after 120 mins
T3 sequence (P49286 whole entry): T2 sequence (whole entry)

[8] = molecular target: T3, Melatonin receptor type 1B; experiment: Agonist activity at human melatonin receptor-2 transfected in CHO cell membranes after 1 hr by GTPgammaS binding assay; assay type: functional
[9] = Thermodynamic solubility in buffer at pH 5.5 after 24 hrs by UV spectra analysis; assay type: physicochemical; details: read-out: Therm_solubility
[10] = Thermodynamic solubility in NH4Cl buffer at pH 9.3 after 24 hrs by UV spectra analysis; assay type: physicochemical; details: read-out: Therm_solubility
In short: (§3)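 Thermodynamic solubility: about 1 mg of solid was saturated in 200 µL buffer and stirred 24 h at rt at 320 rpm, then centrifuged. Supernatant was diluted with buffer-MeCN 80:20 and read by UV at its absorbance maximum. Values were quantified against a calibration line from a 10 mM DMSO stock, checked with a quality-control standard. Runs were in triplicate. The buffers were pH 7.4 phosphate 45 mM and NH4Cl for the basic pH.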

[11] = Thermodynamic solubility in phosphate buffer at pH 7.4 after 24 hrs by UV spectra analysis; assay type: physicochemical; details: read-out: Therm_solubility; in short: as §3
[12] = molecular target: T4, 5-hydroxytryptamine receptor 1A (Rattus norvegicus, UniProt P19327); experiment: Displacement of [3H]8-OH DPAT from rat 5HT1A receptor expressed in CHO cells after 30 mins by liquid scintillation counting analysis; assay type: cell-based
T4 sequence (P19327 whole entry): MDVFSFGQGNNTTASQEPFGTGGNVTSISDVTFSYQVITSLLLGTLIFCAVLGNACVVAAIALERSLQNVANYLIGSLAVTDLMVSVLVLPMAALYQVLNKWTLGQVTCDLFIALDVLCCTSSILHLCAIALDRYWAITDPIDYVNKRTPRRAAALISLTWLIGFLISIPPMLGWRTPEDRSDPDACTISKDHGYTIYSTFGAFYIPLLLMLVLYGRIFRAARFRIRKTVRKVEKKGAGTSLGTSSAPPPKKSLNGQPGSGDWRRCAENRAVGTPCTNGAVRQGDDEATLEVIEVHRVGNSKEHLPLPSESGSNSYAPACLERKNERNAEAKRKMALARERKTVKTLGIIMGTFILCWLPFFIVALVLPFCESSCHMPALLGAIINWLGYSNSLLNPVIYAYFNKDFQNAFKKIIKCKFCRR

[13] = molecular target: 5-hydroxytryptamine receptor 2A (Rattus norvegicus, UniProt P14842); experiment: Displacement of [3H]DOB from rat 5HT2A receptor expressed in mouse NIH/3T3 cells after 30 mins by liquid scintillation counting analysis; assay type: cell-based
[14] = Solubility in the water; assay type: physicochemical; details: buffer
[15] = Induction of primary neuronal stem cell differentiation derived from subgranular zone of dentate gyrus of Wistar rat hippocampus assessed as upregulation of TuJ1 expression at 10 uM incubated for 7 days followed by 48 hrs incubation in presence of serum and absence of EGF by DAPI staining-based fluorescence microscopic analysis in presence of melatonin receptor antagonist luzindole; assay type: functional; details: Primary neuron; in short: as §1
[16] = Induction of primary neuronal stem cell maturation derived from subgranular zone of dentate gyrus of Wistar rat hippocampus assessed as upregulation of MAP-2 expression at 10 uM incubated for 7 days by DAPI staining-based fluorescence microscopic analysis in presence of melatonin receptor antagonist luzindole; assay type: functional, tissue-based; details: Primary neuron; in short: as §1

T1 sequence (P48039 whole entry): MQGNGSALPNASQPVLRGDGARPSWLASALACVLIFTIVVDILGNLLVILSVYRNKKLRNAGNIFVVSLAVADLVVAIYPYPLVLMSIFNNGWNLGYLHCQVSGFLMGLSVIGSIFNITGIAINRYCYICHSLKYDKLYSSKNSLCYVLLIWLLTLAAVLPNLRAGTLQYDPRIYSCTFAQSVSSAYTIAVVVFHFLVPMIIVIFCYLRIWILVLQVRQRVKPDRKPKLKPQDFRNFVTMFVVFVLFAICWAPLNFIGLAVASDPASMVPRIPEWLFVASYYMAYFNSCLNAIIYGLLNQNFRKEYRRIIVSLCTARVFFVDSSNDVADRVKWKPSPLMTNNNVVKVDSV
5-hydroxytryptamine receptor 2A, sequence (P14842 whole entry): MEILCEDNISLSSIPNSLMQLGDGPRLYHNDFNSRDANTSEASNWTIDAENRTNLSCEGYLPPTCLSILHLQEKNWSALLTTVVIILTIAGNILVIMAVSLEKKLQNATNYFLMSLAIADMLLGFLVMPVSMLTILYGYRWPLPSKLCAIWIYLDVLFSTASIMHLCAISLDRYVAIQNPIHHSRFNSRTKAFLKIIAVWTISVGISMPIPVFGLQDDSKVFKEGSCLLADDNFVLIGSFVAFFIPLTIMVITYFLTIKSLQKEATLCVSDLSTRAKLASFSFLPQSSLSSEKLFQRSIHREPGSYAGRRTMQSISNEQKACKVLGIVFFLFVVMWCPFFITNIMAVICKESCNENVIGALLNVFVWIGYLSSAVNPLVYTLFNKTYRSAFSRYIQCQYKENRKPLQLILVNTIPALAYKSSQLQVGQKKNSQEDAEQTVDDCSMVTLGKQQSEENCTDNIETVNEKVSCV

Structure (SMILES)	Emax [2] [%]	Emax [3] [%]	Ratio Ki (Homo sapiens)	Ki [5] [nM]	EC50 [6] [nM]	Ki [7] [nM]	EC50 [8] [nM]	solubility thermodynamic at 24 h [11] [µM]	other results
C#CCNC(=O)CCc1c[nH]c2ccc(OC)cc12	106	99	5						Activity [1]: Active; Activity [4]: inactive
COc1ccc2[nH]cc(CCc3nnco3)c2c1		25	8.6	570	> 1000	68	457		
COc1ccc2[nH]cc(Cc3n[nH]c(=O)o3)c2c1				> 1000		160	> 1000		
COc1ccc2[nH]cc(CCc3n[nH]c(=S)o3)c2c1		32		> 1000		530	1100	3460 (≈ 953 µg/mL)	solubility thermodynamic at 24 h [9]: 907 µM (≈ 250 µg/mL); solubility thermodynamic at 24 h [10]: 18700 µM (≈ 5140 µg/mL)
COc1ccc2[nH]cc(CCc3n[nH]c(=O)n3C)c2c1				> 1000		> 1000		1100 (≈ 301 µg/mL)	solubility thermodynamic at 24 h [9]: 860 µM (≈ 234 µg/mL); solubility thermodynamic at 24 h [10]: 1410 µM (≈ 383 µg/mL)
CCn1c(Cc2c[nH]c3ccc(OC)cc23)n[nH]c1=S				> 1000		220	> 1000		
C=CCNC(=O)CCc1c[nH]c2ccc(OC)cc12	92	88	5.5	2.5	204	0.45	11		
COc1ccc2[nH]cc(Cc3nnc(C)o3)c2c1		24	10	210	> 1000	16	71	970 (≈ 236 µg/mL)	
COc1ccc2[nH]cc(Cc3nc(C)no3)c2c1	16	48	3.9	170	711	44	295	1160 (≈ 283 µg/mL)	
COc1ccc2cccc(CCNC(C)=O)c2c1 [AGOMELATINE]								804 (≈ 196 µg/mL)	
COc1ccc2[nH]cc(Cc3n[nH]c(=O)n3C)c2c1				> 1000		560	> 1000		
C#CCNC(=O)Cc1c[nH]c2ccc(OC)cc12	67	82	3.6	14	289	3.8	81		
C=CCNC(=O)Cc1c[nH]c2ccc(OC)cc12	64	70	3.5	17	525	4.9	132		
COc1ccc2[nH]cc(CCc3ncc(C)o3)c2c1		32		> 1000		498	503		
COc1ccc2[nH]cc(CCN(C)C)c2c1 [MEBUFOTENIN]	62	28	10	210	257	16	112		Ki [12]: 11 nM; Ki [13]: 92 nM
COc1ccc2[nH]cc(CCNC(C)=O)c2c1 [MELATONIN]								6640 (≈ 1540 µg/mL)	Activity [1]: Active; Activity [4]: Active; solubility [14]: 400 µM (≈ 92.9 µg/mL); Activity [15]: inactive; Activity [16]: inactive
CC(=O)NCCc1c(Cc2ccccc2)[nH]c2ccccc12									Activity [1]: inactive
CCn1c(CCc2c[nH]c3ccc(OC)cc23)n[nH]c1=S				> 1000		> 1000		137 (≈ 41.4 µg/mL)	solubility thermodynamic at 24 h [9]: 131 µM (≈ 39.6 µg/mL); solubility thermodynamic at 24 h [10]: 208 µM (≈ 62.9 µg/mL)
COc1ccc2[nH]cc(Cc3ncc(C)o3)c2c1	23			280	989	> 1000			
COc1ccc2[nH]cc(CCc3nc(C)no3)c2c1				> 1000		> 1000			
COc1ccc2[nH]cc(Cc3n[nH]c(=S)o3)c2c1				> 1000		535	> 1000		
CCNc1nnc(Cc2c[nH]c3ccc(OC)cc23)s1		35	> 500	> 1000		17	110	1420 (≈ 409 µg/mL)	Activity [1]: Active; solubility thermodynamic at 24 h [9]: 1720 µM (≈ 495 µg/mL); solubility thermodynamic at 24 h [10]: 1440 µM (≈ 414 µg/mL)

Source: ChEMBL document CHEMBL3580567 (J Med Chem, 2015)
